The values that follow come from ChEMBL document CHEMBL4033659, “Novel lipid-mimetic prodrugs delivering active compounds to adipose tissue” (Eur J Med Chem, 2017).

A short description of series [1]: Drug uptake in C57BL mouse subcutaneous adipose tissue at 176 umol/kg administered with high fat diet after 2 weeks by HPLC/UV analysis. The format is ADME. The settings on record: in vivo, po, 336 h. Summed up:
(§1)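 Mice received the lipid-mimetic derivatives chronically for 2 weeks. Pterostilbene and its metabolites were then quantified in blood and organs, and values are reported as mean ± st. dev. across animals.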

The nature of series [2]: Drug uptake in C57BL mouse visceral adipose tissue at 176 umol/kg administered with high fat diet after 2 weeks by HPLC/UV analysis. The format is ADME. The settings on record: in vivo, po, 336 h. Summed up: as §1
Series [3] has as its target T1, Pancreatic triacylglycerol lipase (Sus scrofa, UniProt P00591).
T1 sequence (P00591 whole entry): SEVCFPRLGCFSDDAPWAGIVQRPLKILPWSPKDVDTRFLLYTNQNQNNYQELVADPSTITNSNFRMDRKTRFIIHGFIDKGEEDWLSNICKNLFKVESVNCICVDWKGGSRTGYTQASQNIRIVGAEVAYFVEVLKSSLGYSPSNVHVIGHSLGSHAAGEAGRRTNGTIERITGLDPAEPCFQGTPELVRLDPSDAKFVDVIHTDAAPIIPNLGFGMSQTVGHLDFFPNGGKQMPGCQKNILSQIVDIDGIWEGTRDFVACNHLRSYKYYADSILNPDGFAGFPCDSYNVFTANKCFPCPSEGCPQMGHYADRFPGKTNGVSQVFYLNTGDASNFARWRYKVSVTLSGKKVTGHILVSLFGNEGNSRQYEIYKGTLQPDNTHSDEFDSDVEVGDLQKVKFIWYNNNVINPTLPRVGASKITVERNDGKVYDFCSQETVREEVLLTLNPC
The series can be described thus: Prodrug conversion assessed as porcine pancreatic lipase-mediated formation of 1,3-dihydroxypropan-2-yl 10-((4-(3,5-dimethoxystyryl)phenoxy)carbonylamino)decanoate by measuring hydrolysis rate constant K2 by HPLC/UV analysis. The series is classed as ADME. The conditions noted are these: pig.

For another series, the system named is Blood. The series can be described thus: Drug uptake in C57BL mouse bloodstream at 176 umol/kg administered with high fat diet after 2 weeks by HPLC/UV analysis. The format is ADME, tissue-based. The conditions noted are these: po, 336 h. The procedure, abridged:
as §1

For the next series, the system named is Liver. The series can be described thus: Drug uptake in C57BL mouse liver at 176 umol/kg administered with high fat diet after 2 weeks by HPLC/UV analysis. The format is ADME, tissue-based. The conditions noted are these: in vivo, po, 336 h. Summed up:
as §1

Series [4] is described as follows: Drug uptake in C57BL mouse visceral adipose tissue assessed as retention time at 176 umol/kg administered with high fat diet after 2 weeks by HPLC/UV analysis. The series is classed as ADME. The settings on record: in vivo, po, 336 h.
Series [5] addresses T1, Pancreatic triacylglycerol lipase. The series can be described thus: Prodrug conversion assessed as porcine pancreatic lipase-mediated formation of 2-(10-((4-(3,5-dimethoxystyryl)phenoxy)carbonylamino)decanoyloxy)-3-hydroxypropyl oleate by measuring hydrolysis rate constant K1 by HPLC/UV analysis. The series is classed as ADME. The settings on record: pig.
Series [6] has the same target. The series can be described thus: Prodrug conversion assessed as porcine pancreatic lipase-mediated formation of 10-((4-(3,5-dimethoxystyryl)phenoxy)carbonylamino)decanoic acid by measuring hydrolysis rate constant K3 by HPLC/UV analysis. The settings on record: pig. The series is classed as ADME.
The target is the same in series [7]. The series can be described thus: Prodrug conversion assessed as porcine pancreatic lipase mediated formation of 10-((4-(3,5-dimethoxystyryl)phenoxy)carbonylamino)decanoic acid by measuring hydrolysis rate constant by HPLC/UV analysis. The format is ADME. The settings on record: pig.
The target is the same in series [8]. The series can be described thus: Prodrug conversion assessed as porcine pancreatic lipase-mediated formation of 10-((4-(3,5-dimethoxystyryl)phenoxy)carbonylamino)decanoic acid by measuring hydrolysis rate constant K2 by HPLC/UV analysis. The format is ADME. The settings on record: pig.
Series [9] shares this target. The series can be described thus: Prodrug conversion assessed as porcine pancreatic lipase-mediated formation of 1-(10-((4-(3,5-dimethoxystyryl)phenoxy)carbonylamino)decanoyloxy)-3-hydroxypropan-2-yl oleate, 10-((4-(3,5-dimethoxystyryl)phenoxy)carbonylamino)decanoic acid by measuring hydrolysis rate constant K1 by HPLC/UV analysis. The format is ADME. The conditions noted are these: pig.

The structures appear in SMILES notation.

Regarding `CCCCCCCC/C=C\CCCCCCCC(=O)OCC(COC(=O)CCCCCCC/C=C\CCCCCCCC)OC(=O)CCCCCCCCCNC(=O)Oc1ccc(/C=C/c2cc(OC)cc(OC)c2)cc1`, the Drug uptake result in [1] is “Active”; in series [2], “Active”; with Blood, “Not Active”; in the series on Liver it was “Active”. Also, the K is 9.49 h⁻¹ in series [3], 3.04 h⁻¹ in [5] and 0.24 h⁻¹ in [6]. In addition, the Retention time in [4] lay in the range of 5.8 to 6.5 min.

Take `CCCCCCCC/C=C\CCCCCCCC(=O)OCC(COC(=O)CCCCCCCCCNC(=O)Oc1ccc(/C=C/c2cc(OC)cc(OC)c2)cc1)OC(=O)CCCCCCC/C=C\CCCCCCCC` (stereo not given): the Drug uptake result in [1] is given as “Active”; in series [2], “Active”; in the series with Blood, “Not Active”; in the series with Liver, “Active”. Besides, the K worked out at 2.88 h⁻¹ in series [7], 46.8 h⁻¹ in series [8] and 3.24 h⁻¹ in series [9].
